In ChEMBL document CHEMBL3616459, “Antimicrobial peptides with potential for biofilm eradication: synthesis and structure activity relationship studies of battacin peptides” (J Med Chem, 2015):
≈ marks a conversion by molar mass, not a printed value.

What was measured:
[1] = system: Erwinia amylovora; test: Antimicrobial activity against Erwinia amylovora 1501 after 24 hrs by spectrophotometry; type: functional; conditions: Erwinia amylovora, 1501, 24 h
Procedure, shortened: (§1)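 Broth microdilution in Luria broth. Overnight culture from a single colony, grown at 28 °C (Ea1501, Psa) or 37 °C (E. coli, S. aureus), adjusted to OD600 0.6. Peptide dissolved in LB with 0.5% acetic acid as a dilution series; 50 μL peptide plus 50 μL culture per well, triplicates.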

[2] = system: Staphylococcus aureus; test: Antimicrobial activity against Staphylococcus aureus after 24 hrs by spectrophotometry; type: functional; procedure, shortened: as §1
[3] = system: Erwinia amylovora; test: Antimicrobial activity against streptomycin-resistant Erwinia amylovora after 24 hrs by spectrophotometry; type: functional
Procedure, shortened: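 Broth microdilution in Luria broth; overnight culture grown at 28 °C, adjusted to OD600 0.6, mixed 1:1 with a dilution series of peptide prepared in LB containing 0.5% acetic acid. Three replicates per concentration.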

[4] = system: Escherichia coli; test: Antimicrobial activity against Escherichia coli after 24 hrs by spectrophotometry; type: functional; procedure, shortened: as §1
[5] = system: Pseudomonas aeruginosa; test: Antimicrobial activity against Pseudomonas aeruginosa after 24 hrs by spectrophotometry; type: functional
[6] = Hemolytic activity in mouse erythrocytes at 100 uM after 1 hr by spectrophotometry; type: ADME, cell-based, Erythrocyte; conditions: read-out: Activity
Procedure, shortened: (§2)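 100 μL peptide (1 μM–1 mM in Tris buffer) plus 100 μL cells, incubated 1 h at 37 °C, triplicates. After centrifugation, supernatant A540 read. Percent hemolysis calculated relative to buffer (0%) and 0.1% Triton X-100 (100%) controls.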

[7] = Antimicrobial activity against Pseudomonas syringae pv. actinidiae 16027 after 24 hrs by spectrophotometry; type: functional; conditions: Pseudomonas syringae, 16027, 24 h; procedure, shortened: as §1
[8] = Hemolytic activity in mouse erythrocytes at 100 uM to 1 mM after 1 hr by spectrophotometry; type: ADME, cell-based, Erythrocyte; conditions: read-out: Activity; procedure, shortened: as §2

| SMILES | MIC [1] [µM] | MIC [2] [µM] | MIC [3] [µM] | MIC [4] [µM] | MIC [5] [µM] | hemolysis at 1 h, 100 µM [6] [%] | MIC [7] [µM] | hemolysis at 1 h, 100 µM [8] [%] |
| --- | --- | --- | --- | --- | --- | --- | --- | --- |
| CC(C)C[C@@H]1NC(=O)[C@H](CCN)NC(=O)[C@H](CCN)NC(=O)[C@@H](Cc2ccccc2)NC(=O)[C@H](CC(C)C)NC(=O)[C@H](CCN)NC(=O)[C@@H](NC(=O)[C@@H](CCN)NC(=O)OCC2c3ccccc3-c3ccccc32)CCNC1=O | 19 (≈ 20.8 µg/mL) | 2 (≈ 2.19 µg/mL) | 32 (≈ 35.1 µg/mL) | 19 (≈ 20.8 µg/mL) | 2 (≈ 2.19 µg/mL) | 41 | 19 (≈ 20.8 µg/mL) | – |
| CCC(C)CCC(=O)N[C@H](CCN)C(=O)N[C@H]1CCNC(=O)[C@H](CC(C)C)NC(=O)[C@H](CCN)NC(=O)[C@H](CCN)NC(=O)[C@@H](Cc2ccccc2)NC(=O)[C@H](CC(C)C)NC(=O)[C@H](CCN)NC1=O (some centres not stated) | 15 (≈ 14.8 µg/mL) | 101 (≈ 99.6 µg/mL) | 25 (≈ 24.7 µg/mL) | 15 (≈ 14.8 µg/mL) | 2.5 (≈ 2.47 µg/mL) | – | 5 (≈ 4.93 µg/mL) | 2.02 |
| CC(C)=CCC/C(C)=C/C(=O)N[C@H](CCN)C(=O)N[C@H]1CCNC(=O)[C@H](CC(C)C)NC(=O)[C@H](CCN)NC(=O)[C@H](CCN)NC(=O)[C@@H](Cc2ccccc2)NC(=O)[C@H](CC(C)C)NC(=O)[C@H](CCN)NC1=O | 98 (≈ 100 µg/mL) | 98 (≈ 100 µg/mL) | 488 (≈ 500 µg/mL) | 98 (≈ 100 µg/mL) | 10 (≈ 10.2 µg/mL) | – | 49 (≈ 50.2 µg/mL) | – |
| CCCCCCCCCCCCCC(=O)N[C@H](CCN)C(=O)N[C@H]1CCNC(=O)[C@H](CC(C)C)NC(=O)[C@H](CCN)NC(=O)[C@H](CCN)NC(=O)[C@@H](Cc2ccccc2)NC(=O)[C@H](CC(C)C)NC(=O)[C@H](CCN)NC1=O | 92 (≈ 99.8 µg/mL) | 92 (≈ 99.8 µg/mL) | 23 (≈ 24.9 µg/mL) | 92 (≈ 99.8 µg/mL) | 92 (≈ 99.8 µg/mL) | – | 46 (≈ 49.9 µg/mL) | – |
| CCCCCCCCCCCCCC(=O)N[C@H](CCCCN)C(=O)N[C@H]1CCCCNC(=O)[C@H](CC(C)C)NC(=O)[C@H](CCCCN)NC(=O)[C@H](CCCCN)NC(=O)[C@@H](Cc2ccccc2)NC(=O)[C@H](CC(C)C)NC(=O)[C@H](CCCCN)NC1=O | 81 (≈ 99.2 µg/mL) | 81 (≈ 99.2 µg/mL) | 20 (≈ 24.5 µg/mL) | 81 (≈ 99.2 µg/mL) | 409 (≈ 501 µg/mL) | – | 12 (≈ 14.7 µg/mL) | – |
| CCC(C)CCC(=O)N[C@H](CCN)C(=O)N[C@@H](CCN)C(=O)N[C@@H](CCN)C(=O)N[C@@H](CC(C)C)C(=O)N[C@H](Cc1ccccc1)C(=O)N[C@@H](CCN)C(=O)N[C@@H](CCN)C(=O)N[C@@H](C)C(=O)O (some centres not stated) | – | 5 (≈ 4.81 µg/mL) | – | 15 (≈ 14.4 µg/mL) | 5 (≈ 4.81 µg/mL) | – | 10 (≈ 9.62 µg/mL) | – |
| CCC(C)CCC(=O)N[C@H](CCN)C(=O)N[C@@H](CCN)C(=O)N[C@@H](CCN)C(=O)N[C@@H](CC(C)C)C(=O)N[C@H](Cc1ccccc1)C(=O)N[C@@H](CCN)C(=O)N[C@@H](C)C(=O)N[C@@H](CC(C)C)C(=O)O (some centres not stated) | – | 5 (≈ 4.88 µg/mL) | – | 5 (≈ 4.88 µg/mL) | 5 (≈ 4.88 µg/mL) | – | 2.5 (≈ 2.44 µg/mL) | – |
| CCC(C)CCC(=O)N[C@H](CCN)C(=O)N[C@@H](CCN)C(=O)N[C@@H](CCN)C(=O)N[C@@H](CC(C)C)C(=O)N[C@H](Cc1ccccc1)C(=O)N[C@@H](C)C(=O)N[C@@H](CCN)C(=O)N[C@@H](CC(C)C)C(=O)O (some centres not stated) | – | 500 (≈ 488 µg/mL) | – | 100 (≈ 97.5 µg/mL) | 50 (≈ 48.8 µg/mL) | – | 100 (≈ 97.5 µg/mL) | – |
| CCC(C)CCC(=O)N[C@H](CCN)C(=O)N[C@@H](CCN)C(=O)N[C@@H](CCN)C(=O)N[C@@H](CC(C)C)C(=O)N[C@@H](C)C(=O)N[C@@H](CCN)C(=O)N[C@@H](CCN)C(=O)N[C@@H](CC(C)C)C(=O)O (some centres not stated) | – | 25 (≈ 23.2 µg/mL) | – | 25 (≈ 23.2 µg/mL) | > 1000 | – | > 1000 | – |
| CCC(C)CCC(=O)N[C@H](CCN)C(=O)N[C@@H](CCN)C(=O)N[C@@H](CCN)C(=O)N[C@@H](C)C(=O)N[C@H](Cc1ccccc1)C(=O)N[C@@H](CCN)C(=O)N[C@@H](CCN)C(=O)N[C@@H](CC(C)C)C(=O)O (some centres not stated) | – | > 1000 | – | 500 (≈ 481 µg/mL) | > 1000 | – | > 1000 | – |
